The values that follow come from ChEMBL document CHEMBL3098087, “Synthesis and evaluation of (-)- and (+)-[¹¹C]galanthamine as PET tracers for cerebral acetylcholinesterase imaging” (Bioorg Med Chem, 2014).

Data set [1] concerns Cerebellum. The data set can be described thus: Biodistribution in ddY mouse cerebellum at 3.7 MBq, iv after 30 mins by gamma counting. In kind it is ADME, organism-based. The conditions noted are these: in vivo, 0.5 h. Put shortly:
(§1)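 ddY male mice, seven weeks old, 20–25 g, received 3.7 MBq of tracer. Five animals per time point, up to 60 min, were killed by exsanguination. Blood and brain, or striatum and cerebellum, were excised, weighed and gamma-counted. Uptake is expressed as %ID/g of tissue.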

For data set [2], the system named is Striatum. The data set can be described thus: Biodistribution in ddY mouse striatum at 3.7 MBq, iv after 30 mins by gamma counting. In kind it is ADME, organism-based. The note with it: in vivo, 0.5 h. Summed up:
as §1

For data set [3], the system named is Striatum. In words: Drug uptake in Wistar rat striatum at 2.2 […]/200 uL after 30 mins by autoradiography analysis. In kind it is ADME, tissue-based. The conditions noted are these: in vitro, 0.5 h. Summed up: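 Coronal brain sections (20 µm) from male Wistar rats were thaw-mounted on silane-coated slides. Sections were incubated with tracer in binding buffer for 30 min at 4°C, then washed with ice-cold buffer and water. They were exposed to imaging plates for 6 h alongside calibrated 11C standards.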

For data set [4], the system named is Striatum. In words: Biodistribution in ddY mouse striatum at 3.7 MBq, iv by gamma counting in presence of donepezil. The note with it: in vivo.
Data set [5] has as its system Brain. The data set can be described thus: Biodistribution in ddY mouse brain at 3.7 MBq, iv after 10 mins by gamma counting. In kind it is ADME, organism-based. The conditions noted are these: in vivo. Summed up: as §1
Data set [6] relates to Brain. The data set can be described thus: Biodistribution in ddY mouse brain at 74 MBq, iv after 10 to 30 mins by PET analysis. The note with it: in vivo.
Data set [7] deals with Striatum. In words: Drug uptake in Wistar rat striatum at 10 mM after 30 mins by autoradiography analysis counting in presence of donepezil. In kind it is ADME, tissue-based. The conditions noted are these: 0.5 h, 10000 µM.

The structures appear in SMILES notation.

As for `COc1ccc2c3c1O[C@H]1C[C@@H](O)C=C[C@@]31CCN([11CH3])C2`, the Drug uptake is recorded as 1.7 % ID/g in data set [1]; 2.1 % ID/g in data set [2]; “Active” in data set [3]; 1.3 % ID/g in data set [4]; 2.1 % ID/g in data set [5]; “Active” in data set [6]. The Drug uptake entry in data set [7] is “Not Active”.
As to `COc1ccc2c3c1O[C@@H]1C[C@H](O)C=C[C@]31CCN([11CH3])C2`, the results for the Drug uptake in data set [1], in data set [2] and in data set [5] were 1.5 % ID/g, 1.5 % ID/g and 2.1 % ID/g, respectively.
